Here are results for 26 molecules from ChEMBL document CHEMBL4007438, “Discovery of Competitive and Noncompetitive Ligands of the Organic Cation Transporter 1 (OCT1; SLC22A1)” (J Med Chem, 2017).

Data set [1] has as its target T1, Solute carrier family 22 member 1 (Homo sapiens, UniProt O15245).
T1 sequence (O15245 whole entry): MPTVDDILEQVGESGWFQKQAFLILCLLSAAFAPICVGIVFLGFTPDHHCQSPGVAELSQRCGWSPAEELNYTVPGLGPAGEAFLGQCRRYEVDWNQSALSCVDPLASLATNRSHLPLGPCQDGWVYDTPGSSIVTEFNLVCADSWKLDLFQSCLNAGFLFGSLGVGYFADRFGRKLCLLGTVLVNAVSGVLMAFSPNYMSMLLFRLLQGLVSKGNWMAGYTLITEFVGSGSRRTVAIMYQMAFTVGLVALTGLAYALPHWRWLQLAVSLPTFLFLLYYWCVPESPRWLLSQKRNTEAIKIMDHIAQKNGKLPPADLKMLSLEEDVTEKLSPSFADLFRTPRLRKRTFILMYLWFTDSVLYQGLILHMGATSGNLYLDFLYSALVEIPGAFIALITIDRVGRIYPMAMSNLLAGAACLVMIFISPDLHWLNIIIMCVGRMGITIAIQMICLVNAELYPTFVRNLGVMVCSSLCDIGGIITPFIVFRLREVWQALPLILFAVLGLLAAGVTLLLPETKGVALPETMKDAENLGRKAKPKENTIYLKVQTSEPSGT
The experiment in a line: Competitive inhibition of human OCT1 expressed in HEK293 cells assessed as decrease in uptake of ASP+ after 2 mins by Lineweaver-Burk plot analysis. Particulars: hek293, 2 min; call rule not given here. Format: cell-based. In short, it runs like this:
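HEK-293 cells stably overexpressing human OCT1 (kept in DMEM, 10% FBS, 75 µg/ml hygromycin B) were grown 48 h to ~90% confluence. They were exposed for 2 min at 37°C to HBSS with serial dilutions of ASP+ plus inhibitor at 4 fixed concentrations. Fluorescence was read at ex 485/em 585 nm. Reciprocal uptake at each inhibitor level was fitted by linear regression.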

The target of data set [2] is T1, Solute carrier family 22 member 1. The experiment in a line: (§1) Inhibition of human OCT1 expressed in HEK293 cells assessed as decrease in uptake of ASP+ after 2 mins by fluorescence assay. The class given is cell-based. Summed up: (§2)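 Human OCT1-overexpressing HEK-293 cells (48 h growth, ~90% confluent) were incubated 2 min at 37°C in HBSS with 2 µM ASP+ and serially diluted inhibitor. IC50 was obtained by curve fitting.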

Data set [3] shares this target. The experiment in a line: Inhibition of human OCT1 expressed in HEK293 cells assessed as decrease in uptake of YM155 after 1 min.
The target in another data set is T2, OCT1 (SLC22A1) (Homo sapiens, UniProt O15245).
T2 sequence (O15245 whole entry): T1 sequence (O15245 whole entry)
The data set is described as §1. Format: cell-based. The conditions noted are these: human, HEK293 cells that express human OCT1, probe ASP+. Summed up:
as §2

The target of data set [4] is T1, Solute carrier family 22 member 1. In words: Competitive inhibition of human OCT1 expressed in HEK293 cells assessed as decrease in uptake of ASP+ after 2 mins by Lineweaver-Burk plot analysis. Particulars: hek293, 2 min.
For data set [5] the target is unchanged. The experiment in a line: Ratio of Kii for human OCT1-ASP+-inhibitor complex to Kis for human OCT1-inhibitor complex by Lineweaver-Burk plot analysis.

pIC50: −log10 of the molar value.

Regarding `c1ccc(CC2NCCc3ccccc32)cc1` (centres undefined), the “inhibition (INH)” value in data set [1] was “Active”. For the same molecule, the negative logarithm of the IC50 (pIC50) in data set [2] is 4.09.
Regarding `COc1cc2nc(N(C)CCCNC(=O)C3CCCO3)nc(N)c2cc1OC` (centres undefined) [ALFUZOSIN], the pIC50 in data set [2] is 4.83.
Same read-out and setting: with `Oc1c(Cl)cc(Cl)cc1Sc1cc(Cl)cc(Cl)c1O` [BITHIONOL] the figure was 5.65; with `CCN(CC)CCNC(C(=O)OCCC(C)C)c1ccccc1` (centres undefined) [CAMYLOFIN], 5.04.
The same measure, in the same setting: with `CCN(CC)CCOCCOC(=O)C1(c2ccccc2)CCCC1` [CARBETAPENTANE] the figure was 5.80 to 5.81; with `COc1ccccc1OCCNCC(O)COc1cccc2[nH]c3ccccc3c12` (centres undefined) [CARVEDILOL], 5.46 to 5.47.
For the molecule `CN/C(=N/CCSCc1nc[nH]c1C)NC#N` [CIMETIDINE], the pIC50 in data set [3] was 3.83. For the same molecule, the inhibition at 2 min at OCT1 (SLC22A1) stood at 4.13%.
`Clc1cccc(Cl)c1N=C1NCCN1` [CLONIDINE]: the pIC50 in data set [2] is 4.72.
As to `Clc1ccc(C(OCCN2CCCCC2)c2ccccc2)cc1` (centres undefined) [CLOPERASTINE], the pIC50 in data set [2] was 4.83.
Consider `Cc1cc(C(C#N)c2ccc(Cl)cc2)c(Cl)cc1NC(=O)c1cc(I)cc(I)c1O` (centres undefined) [CLOSANTEL], for which the negative logarithm of the IC50 (pIC50) in data set [2] was 5.52.
On the same count and under the same terms, with `Clc1ccccc1C(c1ccccc1)(c1ccccc1)n1ccnc1` [CLOTRIMAZOLE] the figure was 4.92; with `CNCCCN1c2ccccc2CCc2ccccc21` [DESIPRAMINE], 5.04.
Turning to `COc1ccc2c(c1)[C@]13CCCC[C@@H]1[C@H](C2)N(C)CC3` [DEXTROMETHORPHAN], in data set [2], the pIC50 was 4.98.
Take `Oc1ccc(Cl)cc1Cc1cc(Cl)ccc1O` [DICHLOROPHEN]: the pIC50 in data set [2] was 5.08.
For `CC(CCc1ccc(O)cc1)NCCc1ccc(O)c(O)c1` (centres undefined) [DOBUTAMINE], the negative-log IC50 (pIC50) in data set [2] is 5.38.
For the molecule `CN(C)CCC=C1c2ccccc2COc2ccccc21` [DOXEPIN], the pIC50 in data set [2] is 4.95.
For `CCN(CC)C(C)CN1c2ccccc2Sc2ccccc21` (centres undefined) [ETHOPROPAZINE], the “inhibition (INH)” value in data set [1] and in data set [4] was “Active” in each case. In addition, in data set [2], the negative-log IC50 (pIC50) is 4.69.
In the case of `COC1=CC(=O)C[C@@H](C)[C@]12Oc1c(Cl)c(OC)cc(OC)c1C2=O` [GRISEOFULVIN], the negative logarithm of the IC50 (pIC50) in data set [2] is 5.14.
As for `N=C(N)N/N=C/c1c(Cl)cccc1Cl` [GUANABENZ], the negative-log IC50 (pIC50) in data set [2] was 5.31.
Same read-out and setting: with `CN(C)CCCN1c2ccccc2CCc2ccccc21` [IMIPRAMINE] the figure was 5.10.
The same measure, in the same setting: with `CC(=O)N1CCN(c2ccc(OCC3COC(Cn4ccnc4)(c4ccc(Cl)cc4Cl)O3)cc2)CC1` (centres undefined) [KETOCONAZOLE] the figure was 5.59; with `CCCNCC(O)COc1ccccc1C(=O)CCc1ccccc1` (centres undefined) [PROPAFENONE], 4.81; with `CCc1nc(N)nc(N)c1-c1ccc(Cl)cc1` [PYRIMETHAMINE], 4.87.
In the case of `CCN(CC)CCNC(=O)c1c(C)[nH]c(/C=C2\C(=O)Nc3ccc(F)cc32)c1C` [SUNITINIB], in data set [2], the pIC50 was 5.21.
For `Nc1c2c(nc3ccccc13)CCCC2` [TACRINE], the “inhibition (INH)” value in data set [1] and in data set [4] was “Active” each time. Moreover, the negative logarithm of the IC50 (pIC50) in data set [2] is 4.66.
On to `Cc1ncc(C[n+]2csc(CCO)c2C)c(N)n1` [THIAMINE ION], for which, in data set [5], the Ratio turned out to be 95.6. In addition, the negative logarithm of the IC50 (pIC50) in data set [2] was 2.36. The inhibition at 2 min at OCT1 (SLC22A1) is -1.5%.

In general, pIC50 refers to the IC50 on a negative log10 scale, so that one unit is a factor of ten. For orientation: inhibition means the drop in the measured response relative to a control, in per cent.
